pIC50: −log10 of the molar value. Calls of active or inactive are those of the source. The rule behind the calls is not given here.
What was measured:
NIH3T3 [1] = test: Cytoprotective activity against UV-induced apoptosis in mouse NIH/3T3 cells assessed as late apoptotic cells at 10 uM preincubated for 20 hrs followed by UV irradiation for 5 mins and measured after 24 hrs by flow cytometric analysis (reference value: 6.4%); assay type: functional
NIH3T3 [2] = test: Cytoprotective activity against UV-induced apoptosis in mouse NIH/3T3 cells assessed as necrotic cells at 10 uM preincubated for 20 hrs followed by UV irradiation for 5 mins and measured after 24 hrs by flow cytometric analysis (reference value: 1.5%); assay type: functional
[3] = target: T1, Sphingomyelin phosphodiesterase (Mus musculus) (UniProt Q04519); test: Inhibition of UV-induced ceramide production in mouse NIH/3T3 cells assessed as ceramide level at 50 uM by LC-MS/MS analysis (reference value: 107.686 pmol/mg); assay type: cell-based
T1 sequence (whole entry): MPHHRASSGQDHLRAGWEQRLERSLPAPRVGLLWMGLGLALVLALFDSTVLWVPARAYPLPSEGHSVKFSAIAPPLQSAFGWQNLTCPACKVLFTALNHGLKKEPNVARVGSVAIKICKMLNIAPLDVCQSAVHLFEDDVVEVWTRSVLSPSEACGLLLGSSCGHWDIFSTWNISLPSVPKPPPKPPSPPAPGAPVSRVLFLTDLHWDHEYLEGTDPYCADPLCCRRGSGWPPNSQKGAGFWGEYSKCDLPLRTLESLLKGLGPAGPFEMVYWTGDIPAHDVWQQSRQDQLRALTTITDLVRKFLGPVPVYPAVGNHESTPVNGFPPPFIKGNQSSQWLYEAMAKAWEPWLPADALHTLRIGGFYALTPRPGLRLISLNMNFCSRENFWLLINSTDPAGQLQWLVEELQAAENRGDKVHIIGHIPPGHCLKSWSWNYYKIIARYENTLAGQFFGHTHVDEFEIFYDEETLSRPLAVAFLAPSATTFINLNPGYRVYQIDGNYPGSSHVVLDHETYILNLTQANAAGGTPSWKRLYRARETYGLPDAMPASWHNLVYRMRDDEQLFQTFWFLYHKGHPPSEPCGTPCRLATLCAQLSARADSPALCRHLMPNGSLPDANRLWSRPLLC
Procedure, shortened: (§1)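 Ceramide in the UV-apoptosis setup: NIH3T3 cells pretreated with inhibitor 20 h, UV 315 nm 0.29 mW/cm² 5 min, further 24 h with inhibitor; ceramide quantified (pmol/mg) by LC-MS-MS; amitriptyline as positive control; mean ± SD of three independent experiments.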

NIH3T3 [4] = test: Cytoprotective activity against UV-induced apoptosis in mouse NIH/3T3 cells assessed as late apoptotic cells at 60 uM preincubated for 20 hrs followed by UV irradiation for 5 mins and measured after 24 hrs by flow cytometric analysis (reference value: 6.4%); assay type: functional
NIH3T3 [5] = test: Cytoprotective activity against UV-induced apoptosis in mouse NIH/3T3 cells assessed as early apoptotic cells at 10 uM preincubated for 20 hrs followed by UV irradiation for 5 mins and measured after 24 hrs by flow cytometric analysis (reference value: 79.5%); assay type: functional
[6] = target: T2, Sphingomyelin phosphodiesterase (Homo sapiens, UniProt P17405); test: Inhibition of acid sphingomyelinase in human HuH7 cell lysate using NBD-sphingomyelin as substrate after 30 mins by TLC based fluorescence assay
T2 sequence (P17405 whole entry): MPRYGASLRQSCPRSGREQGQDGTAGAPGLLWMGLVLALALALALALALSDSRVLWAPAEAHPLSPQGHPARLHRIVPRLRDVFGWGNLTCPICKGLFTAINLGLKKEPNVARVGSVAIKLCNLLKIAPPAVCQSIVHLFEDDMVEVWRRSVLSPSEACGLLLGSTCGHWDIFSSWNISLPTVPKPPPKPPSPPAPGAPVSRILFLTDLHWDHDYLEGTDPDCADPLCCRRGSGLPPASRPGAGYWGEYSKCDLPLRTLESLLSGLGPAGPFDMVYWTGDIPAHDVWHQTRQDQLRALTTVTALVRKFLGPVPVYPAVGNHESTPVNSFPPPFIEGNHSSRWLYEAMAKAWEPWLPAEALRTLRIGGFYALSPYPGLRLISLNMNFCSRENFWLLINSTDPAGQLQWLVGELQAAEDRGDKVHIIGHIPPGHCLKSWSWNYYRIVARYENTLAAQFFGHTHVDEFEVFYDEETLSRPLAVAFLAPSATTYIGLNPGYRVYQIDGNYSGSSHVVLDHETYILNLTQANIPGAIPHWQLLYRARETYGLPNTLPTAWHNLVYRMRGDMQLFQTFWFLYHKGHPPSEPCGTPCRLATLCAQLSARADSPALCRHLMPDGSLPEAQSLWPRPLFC

[7] = target: T1, Sphingomyelin phosphodiesterase (Mus musculus); test: Inhibition of UV-induced ceramide production in mouse NIH/3T3 cells by LC-MS/MS analysis; assay type: cell-based; procedure, shortened: as §1
[8] = target: T3, Sphingomyelin phosphodiesterase (Homo sapiens) (UniProt P17405); test: Competitive inhibition of acid sphingomyelinase in human HuH7 cell lysate using varying levels of NBD-sphingomyelin as substrate at 0.5 to 5 uM after 30 mins by Lineweaver-Burk analysis; settings: in the assay text read “after 10 mins” for “after 30 mins”
T3 sequence (whole entry): T2 sequence (P17405 whole entry)
Procedure, shortened: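 Kinetics using the lysate ASM protocol, NBD-SM at 1.35, 1.89, 2.70, 4.54 and 13.5 µM per inhibitor level (0.5, 1.0, 5 µM); reaction stopped after 10 min; NBD-ceramide quantified by HPLC against a standard curve; Lineweaver-Burk plots by linear regression; triplicate.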

NIH3T3 [9] = test: Inhibition of LPS-induced IL-6 production in mouse NIH/3T3 cells preincubated for 20 hrs followed by LPS-stimulation and measured after 6 hrs by ELISA; assay type: functional, cell-based
Procedure, shortened: (§2)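 NIH3T3 cells (DMEM, 10% FBS) seeded at 2*10⁵ per well overnight, inhibitor 20 h, then LPS to 50 ng/mL for a further 6 h; IL-6 or IL-8 measured by ELISA; compared with LPS-only and control groups.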

NIH3T3 [10] = test: Cytoprotective activity against UV-induced apoptosis in mouse NIH/3T3 cells assessed as necrotic cells at 60 uM preincubated for 20 hrs followed by UV irradiation for 5 mins and measured after 24 hrs by flow cytometric analysis (reference value: 1.5%); assay type: functional
NIH3T3 [11] = test: Inhibition of LPS-induced IL-8 production in mouse NIH/3T3 cells at 2.5 uM preincubated for 20 hrs followed by LPS-stimulation and measured after 6 hrs by ELISA; assay type: functional, cell-based; procedure, shortened: as §2
NIH3T3 [12] = test: Cytoprotective activity against UV-induced apoptosis in mouse NIH/3T3 cells assessed as early apoptotic cells at 40 uM preincubated for 20 hrs followed by UV irradiation for 5 mins and measured after 24 hrs by flow cytometric analysis (reference value: 79.5%); assay type: functional
NIH3T3 [13] = test: Cytoprotective activity against UV-induced apoptosis in mouse NIH/3T3 cells assessed as late apoptotic cells at 20 uM preincubated for 20 hrs followed by UV irradiation for 5 mins and measured after 24 hrs by flow cytometric analysis (reference value: 6.4%); assay type: functional
NIH3T3 [14] = test: Cytoprotective activity against UV-induced apoptosis in mouse NIH/3T3 cells assessed as early apoptotic cells at 20 uM preincubated for 20 hrs followed by UV irradiation for 5 mins and measured after 24 hrs by flow cytometric analysis (reference value: 79.5%); assay type: functional
NIH3T3 [15] = test: Cytoprotective activity against UV-induced apoptosis in mouse NIH/3T3 cells assessed as late apoptotic cells at 40 uM preincubated for 20 hrs followed by UV irradiation for 5 mins and measured after 24 hrs by flow cytometric analysis (reference value: 6.4%); assay type: functional

## CCCCCCCCCCOc1cc(C(=O)NO)ccc1OC
NIH3T3 [1]
  Activity: 11%
NIH3T3 [2]
  Activity: 0%
[3]
  Activity: 106 pmol/mg
NIH3T3 [4]
  Activity: 7.5%
NIH3T3 [5]
  Activity: 42.1%
[6]
  pIC50: 6.32
[7]
  inhibition: Dose-dependent effect
[8]
  inhibition: Active
NIH3T3 [9]
  inhibition: Dose-dependent effect
NIH3T3 [10]
  Activity: 0.6%
NIH3T3 [11]
  inhibition: inactive
NIH3T3 [12]
  Activity: 41.1%
NIH3T3 [13]
  Activity: 8.4%
NIH3T3 [14]
  Activity: 36.8%
NIH3T3 [15]
  Activity: 7.9%
